pIC50: −log10 of the molar value. The source made the active and inactive calls. No cut-off for these calls is given here.
What was measured:
[1] = Inhibition of 1 uM ABA-induced Increase in intracellular cAMP level in human granulocytes incubated for 1 min at 25 degC; assay type: functional, cell-based
Procedure, shortened: (§1)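 Cells were rested overnight, then resuspended at 1.5 × 10⁷/ml in HBSS containing Ca and Mg. After a 5 min preincubation at 25 °C with Ro-20-1724 (PDE inhibitor), aliquots received ABA with or without analog for 1 min at 25 °C; untreated cells were the control. Cold perchloric acid ended the reaction; lysate was spun, neutralized with K2CO3 to pH 7.5, and cleared of KClO4. cAMP was measured by [³H]-cAMP radioimmunoassay and given as increase over control.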

LanC-like protein 2 = target: T1, LanC-like protein 2 (Homo sapiens, UniProt Q9NS86); test: Inhibition of ABA binding to LANCL2 (unknown origin)
T1 sequence (Q9NS86 whole entry): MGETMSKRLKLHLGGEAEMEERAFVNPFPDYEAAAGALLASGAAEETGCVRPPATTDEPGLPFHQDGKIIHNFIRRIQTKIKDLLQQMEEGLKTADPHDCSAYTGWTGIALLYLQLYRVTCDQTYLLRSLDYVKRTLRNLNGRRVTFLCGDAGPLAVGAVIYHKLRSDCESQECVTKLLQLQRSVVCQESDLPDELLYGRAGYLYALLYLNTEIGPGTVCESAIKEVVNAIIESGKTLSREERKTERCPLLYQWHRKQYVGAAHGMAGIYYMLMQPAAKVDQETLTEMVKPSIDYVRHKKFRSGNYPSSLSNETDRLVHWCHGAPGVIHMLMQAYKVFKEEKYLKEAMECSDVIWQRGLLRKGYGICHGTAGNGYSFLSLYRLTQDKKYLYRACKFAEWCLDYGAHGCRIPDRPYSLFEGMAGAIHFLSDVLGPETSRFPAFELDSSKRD

Homo sapiens [2] = organism: Homo sapiens; test: Inhibition of 1 uM ABA-induced Increase in intracellular cAMP level in human granulocytes at 50 uM incubated for 1 min at 25 degC; assay type: functional, cell-based; procedure, shortened: as §1
Homo sapiens [3] = organism: Homo sapiens; test: Increase in intracellular cAMP level in human granulocytes at 50 uM incubated for 1 min at 25 degC; assay type: functional, cell-based
Procedure, shortened: (§2)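 Human granulocytes were rested overnight after purification, pelleted at 200×g for 5 min, and resuspended at 1.5 × 10⁷/ml in HBSS with Ca and Mg. Cells were preincubated 5 min at 25 °C with the PDE inhibitor Ro-20-1724, then given analog alone for 1 min at 25 °C. Perchloric acid at 4 °C stopped the reaction, and supernatant was neutralized to pH 7.5 with K2CO3. cAMP was read by [³H]-cAMP competitive radioimmunoassay and reported relative to untreated cells.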

Homo sapiens [4] = organism: Homo sapiens; test: Inhibition of 1 uM ABA-induced Increase in intracellular cAMP level in human granulocytes at 1 to 10 uM incubated for 1 min at 25 degC; assay type: functional, cell-based; procedure, shortened: as §1
Homo sapiens [5] = organism: Homo sapiens; test: Increase in intracellular cAMP level in human granulocytes at 1 to 50 uM incubated for 1 min at 25 degC; assay type: functional, cell-based; procedure, shortened: as §2
Homo sapiens [6] = organism: Homo sapiens; test: Potentiation of 1 uM ABA-induced Increase in intracellular cAMP level in human granulocytes at 50 uM incubated for 1 min at 25 degC; assay type: functional, cell-based; procedure, shortened: as §1
Homo sapiens [7] = organism: Homo sapiens; test: (§3) Increase in intracellular cAMP level in human granulocytes at 1 uM incubated for 1 min at 25 degC; assay type: functional; procedure, shortened: as §2
Homo sapiens [8] = organism: Homo sapiens; test: Increase in intracellular cAMP level in human granulocytes at 1 to 10 uM incubated for 1 min at 25 degC; assay type: functional, cell-based; procedure, shortened: as §2
[9] = as §3; assay type: functional; procedure, shortened: as §2

For `CC(=C/C(=O)O)/C=C/C1(O)C(C)(C)CC(=O)C2OC21C` (racemic), the pIC50 [1] was 9.15, the pIC50 (LanC-like protein 2) was 8.18 and the inhibition (Homo sapiens [2]) was “Active”.

In the case of `CC1=CC(=O)CC(C)(C)C1(O)/C=C/C(C)=C\C(=O)OCC(=O)OCC(=O)O` (racemic), the Activity (Homo sapiens [3]) was “inactive”, the inhibition (Homo sapiens [2]) was “Active” and the inhibition (Homo sapiens [4]) was “inactive”.

With `CC1=CC(O)CC(C)(C)C1(O)/C=C/C(C)=C\C(=O)O` (racemic) the Activity (Homo sapiens [5]) was “Active”.

In the case of `COC(=O)/C=C(C)\C=C\c1c(C)cc(OC(C)=O)c(C)c1C`, the Activity (Homo sapiens [5]) was “inactive” and the inhibition (Homo sapiens [2]) was “inactive”.

With `CC1=CC(=O)CC(C)(C)C1(O)/C=C/C(C)=C\C(=O)OC(C)(C)C` (racemic) the Activity (Homo sapiens [6]) was “inactive” and the Activity (Homo sapiens [5]) was “Active”.

In the case of `CC1=CC(=O)CC(C)(C)C1(O)/C=C/C(C)=C\C(=O)Nc1ccc(N)cc1` (racemic), the Activity (Homo sapiens [5]) was “inactive” and the inhibition (Homo sapiens [2]) was “inactive”.

In the case of `CC1=CC(=O)CC(C)(C)C1(O)/C=C/C(C)=C\C(=O)Nc1ccccc1` (racemic), the Activity (Homo sapiens [7]) was “Active” and the Activity (Homo sapiens [5]) was “Active”.

In the case of `CC1=CC(=O)O/C1=C\C1(O)C(C)=CC(=O)CC1(C)C` (racemic), the Activity (Homo sapiens [5]) was “Active”.

For `CC1=CC(O)CC(C)(C)C1(O)/C=C/C(C)=C\CO` (racemic), the Activity (Homo sapiens [5]) was “Active”.

With `CC(=O)/C=C/C12OC1(C)CCCC2(C)C` (racemic) the Activity (Homo sapiens [3]) was “Active”, the Activity (Homo sapiens [8]) was “inactive” and the inhibition (Homo sapiens [2]) was “inactive”.

For `COC(=O)/C=C(C)\C=C\C1(O)C(C)=CC(=O)CC1(C)C` (racemic), the Activity (Homo sapiens [6]) was “Active” and the Activity (Homo sapiens [5]) was “Active”.

For `CC1=CC(=O)CC(C)(C)C1(O)/C=C/C(C)=C\CO` (racemic), the Activity (Homo sapiens [5]) was “Active”.

With `CC1=CC(=O)CC(C)(C)C1(O)/C=C/C(C)=C\C(=O)OCC(=O)OC(C)(C)C` (racemic) the Activity (Homo sapiens [7]) was “Active” and the Activity (Homo sapiens [8]) was “Active”.

In the case of `COC(=O)/C=C(C)\C=C\C1(O)C(C)=CC(O)CC1(C)C` (racemic), the Activity (Homo sapiens [5]) was “inactive” and the inhibition (Homo sapiens [2]) was “inactive”.

`CC1=CC(=O)CC(C)(C)[C@@]1(O)/C=C/C(C)=C\C(=O)O` (racemic) [(+)-ABSCISIC ACID] gave an Activity [9] of 35%.

With `CC1=CC(O)CC(C)(C)C1(O)/C=C/C(C)=C\C(=O)OCC(=O)OC(C)(C)C` (racemic) the Activity (Homo sapiens [5]) was “inactive” and the inhibition (Homo sapiens [2]) was “inactive”.

With `CCN(CC)C(=O)/C=C(C)\C=C\C1(O)C(C)=CC(=O)CC1(C)C` (racemic) the Activity (Homo sapiens [5]) was “Active”.

In the case of `CC(=O)OC1C=C(C)C(O)(/C=C/C(C)=C\C(=O)O)C(C)(C)C1` (racemic), the Activity (Homo sapiens [5]) was “Active”.

In the case of `COc1ccc(NC(=O)/C=C(C)\C=C\C2(O)C(C)=CC(=O)CC2(C)C)cc1` (racemic), the Activity (Homo sapiens [7]) was “Active” and the Activity (Homo sapiens [5]) was “Active”.

Reference: ChEMBL document CHEMBL3352196, “Synthesis, structural characterization and effect on human granulocyte intracellular cAMP levels of abscisic acid analogs” (Bioorg Med Chem, 2015)
